How the values were obtained:
[1] = molecular target: Disintegrin and metalloproteinase domain-containing protein 17 (Homo sapiens, UniProt P78536); assay: Inhibition of recombinant human C-terminal His6-tagged ADAM17 (Arg215 to Asn671 residues) expressed in baculovirus infected Sf21 cells using Mca-PLAQAV-Dpa-RSSSR-NH2 as substrate by fluorescence spectrophotometric method
Procedure, shortened: (§1)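 Enzymes and their substrates were obtained as in earlier work, and inhibition was run by a previously reported protocol. Ki values were measured in triplicate.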

[2] = molecular target: T1, Disintegrin and metalloproteinase domain-containing protein 10 (Homo sapiens) (UniProt O14672); assay: Inhibition of recombinant human C-terminal His10-tagged ADAM10 (Thr214 to Glu672 residues) expressed in baculovirus infected Sf21 cells at 10 uM using McaKPLGL-Dpa-AR-NH2 as substrate by fluorescence spectrophotometric method relative to control
T1 sequence (whole entry): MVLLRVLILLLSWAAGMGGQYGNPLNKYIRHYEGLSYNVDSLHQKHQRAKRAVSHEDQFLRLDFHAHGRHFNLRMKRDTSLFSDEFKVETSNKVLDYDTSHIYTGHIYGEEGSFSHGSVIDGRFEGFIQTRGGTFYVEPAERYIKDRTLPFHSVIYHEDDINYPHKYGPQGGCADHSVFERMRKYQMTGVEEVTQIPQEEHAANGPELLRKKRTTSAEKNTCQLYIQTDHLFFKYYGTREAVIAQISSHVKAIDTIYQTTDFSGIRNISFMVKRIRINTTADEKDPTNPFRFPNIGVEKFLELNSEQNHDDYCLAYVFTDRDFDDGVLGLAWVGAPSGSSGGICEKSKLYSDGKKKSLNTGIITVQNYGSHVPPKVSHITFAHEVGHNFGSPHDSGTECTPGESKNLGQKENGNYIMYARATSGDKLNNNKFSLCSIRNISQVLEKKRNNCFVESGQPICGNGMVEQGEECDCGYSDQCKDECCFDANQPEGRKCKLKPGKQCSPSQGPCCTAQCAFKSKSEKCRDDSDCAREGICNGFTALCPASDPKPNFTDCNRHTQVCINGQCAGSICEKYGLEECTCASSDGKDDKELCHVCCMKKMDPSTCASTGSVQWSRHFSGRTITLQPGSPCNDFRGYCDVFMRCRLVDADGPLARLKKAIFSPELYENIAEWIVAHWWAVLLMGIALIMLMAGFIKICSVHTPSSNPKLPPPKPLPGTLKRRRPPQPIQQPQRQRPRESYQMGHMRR
Procedure, shortened: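 Single inhibitor concentration of 10 μM, reported as percent inhibition. Enzymes and substrates as in earlier work, with inhibition run by a previously reported protocol.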

[3] = molecular target: Macrophage metalloelastase (Homo sapiens, UniProt P39900); assay: Inhibition of recombinant human MMP12 catalytic domain using Mca-PLGL-DpaAR-NH2 as substrate by fluorescence spectrophotometric method; procedure, shortened: as §1
Neutrophil collagenase = Neutrophil collagenase (Homo sapiens, UniProt P22894); assay: Inhibition of recombinant human MMP8 catalytic domain (Phe99 to Gln269 residues) expressed in Escherichia coli using McaKPLGL-Dpa-AR-NH2 as substrate by fluorescence spectrophotometric method; procedure, shortened: as §1
Chain of Neutrophil collagenase (P22894 whole entry, the tested form may be a part): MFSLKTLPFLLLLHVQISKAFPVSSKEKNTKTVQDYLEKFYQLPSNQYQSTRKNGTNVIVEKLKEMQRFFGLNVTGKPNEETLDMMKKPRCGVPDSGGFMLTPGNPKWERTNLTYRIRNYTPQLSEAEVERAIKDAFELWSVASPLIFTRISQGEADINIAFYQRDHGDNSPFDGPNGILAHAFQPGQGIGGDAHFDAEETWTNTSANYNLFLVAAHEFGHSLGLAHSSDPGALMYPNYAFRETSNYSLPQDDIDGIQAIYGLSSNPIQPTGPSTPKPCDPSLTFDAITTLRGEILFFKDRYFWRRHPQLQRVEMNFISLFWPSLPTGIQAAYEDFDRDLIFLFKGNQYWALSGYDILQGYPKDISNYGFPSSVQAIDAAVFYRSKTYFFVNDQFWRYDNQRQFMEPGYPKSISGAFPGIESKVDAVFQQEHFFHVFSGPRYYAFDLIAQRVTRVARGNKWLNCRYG

Chain of Disintegrin and metalloproteinase domain-containing protein 17 (P78536 whole entry, the tested form may be a part): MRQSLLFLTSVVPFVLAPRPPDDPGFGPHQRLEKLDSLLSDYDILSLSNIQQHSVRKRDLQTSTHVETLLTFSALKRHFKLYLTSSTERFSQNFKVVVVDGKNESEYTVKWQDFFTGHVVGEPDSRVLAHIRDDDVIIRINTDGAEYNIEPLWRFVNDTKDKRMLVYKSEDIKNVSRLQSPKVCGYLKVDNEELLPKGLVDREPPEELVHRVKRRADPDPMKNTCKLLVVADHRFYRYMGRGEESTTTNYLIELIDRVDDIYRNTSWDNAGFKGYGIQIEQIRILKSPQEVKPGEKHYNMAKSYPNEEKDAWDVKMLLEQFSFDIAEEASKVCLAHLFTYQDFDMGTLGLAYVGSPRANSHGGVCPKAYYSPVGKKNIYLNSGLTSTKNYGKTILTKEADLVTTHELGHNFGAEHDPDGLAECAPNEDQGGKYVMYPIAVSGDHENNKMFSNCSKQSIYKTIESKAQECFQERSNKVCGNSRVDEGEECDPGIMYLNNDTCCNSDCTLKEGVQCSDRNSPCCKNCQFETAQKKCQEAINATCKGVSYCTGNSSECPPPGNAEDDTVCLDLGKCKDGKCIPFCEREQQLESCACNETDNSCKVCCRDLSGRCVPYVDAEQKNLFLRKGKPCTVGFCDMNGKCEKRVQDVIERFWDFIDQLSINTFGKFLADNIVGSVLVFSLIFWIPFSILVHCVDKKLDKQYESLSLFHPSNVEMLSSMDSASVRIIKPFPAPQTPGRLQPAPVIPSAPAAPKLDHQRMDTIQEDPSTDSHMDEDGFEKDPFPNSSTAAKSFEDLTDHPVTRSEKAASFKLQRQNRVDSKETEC
Chain of Macrophage metalloelastase (P39900 whole entry, the tested form may be a part): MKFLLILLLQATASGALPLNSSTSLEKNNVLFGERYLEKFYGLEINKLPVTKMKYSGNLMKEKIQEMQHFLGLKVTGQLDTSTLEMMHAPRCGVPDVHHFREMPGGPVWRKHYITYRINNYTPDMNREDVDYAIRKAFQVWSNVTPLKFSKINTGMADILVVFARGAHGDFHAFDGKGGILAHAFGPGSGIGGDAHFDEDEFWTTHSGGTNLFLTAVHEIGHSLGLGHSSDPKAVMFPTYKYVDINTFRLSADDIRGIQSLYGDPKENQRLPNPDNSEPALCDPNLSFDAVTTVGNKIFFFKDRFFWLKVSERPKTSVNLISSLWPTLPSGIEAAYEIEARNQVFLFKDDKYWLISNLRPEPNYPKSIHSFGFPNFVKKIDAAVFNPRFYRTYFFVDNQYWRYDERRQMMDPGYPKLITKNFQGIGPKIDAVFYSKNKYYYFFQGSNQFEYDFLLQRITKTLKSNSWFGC

SMILES: CN1CC2(CC2)C[C@H](C(=O)NO)[C@H]1C(=O)N1CCN(c2ccc(C(F)(F)F)cn2)CC1
- Ki [1]: 61 nM
- inhibition [2]: 3%
- Ki [3]: 29.5 nM
- Ki (Neutrophil collagenase): 3.01 nM

Reference: ChEMBL document CHEMBL4145666, “In Search of Selectivity in Inhibition of ADAM10” (ACS Med Chem Lett, 2018)
